Key:
[1] = Selectivity index, ratio of CC50 for human MT4 cells to EC50 for wild type HIV-1 NL4-3 infected in human MT4 cells; assay type: toxicity, cell-based; conditions: read-out: Ratio CC50/EC50
Outline: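 Ratio of CC50 to EC50, both from MTT readings in MT-4 cells at day 5. CC50 was taken in mock-infected cells and EC50 in cells infected with wild-type NL4-3. Values are means of at least two experiments.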

[2] = test system: Human immunodeficiency virus 1; experiment: Fold resistance, ratio of ID50 for HIV-1 recombinant NNTRI-resistant reverse transcriptase Y181I mutant to ID50 for wild type HIV-1 recombinant reverse transcriptase
Outline: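 RNA-dependent DNA polymerase activity with 0.5 µg poly(rA)/oligo(dT)10:1 (0.3 µM 3'-OH ends), 10 µM [3H]-dTTP and 8% final DMSO. Incorporation was sampled at 2-min intervals. ID50 came from fitting to a fully non-competitive model. Means of at least three experiments.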

[3] = test system: Human immunodeficiency virus 1; experiment: Fold resistance, ratio of ID50 for HIV-1 recombinant NNTRI-resistant reverse transcriptase L100I mutant to ID50 for wild type HIV-1 recombinant reverse transcriptase
Outline: (§1)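 Recombinant wt or mutant HIV-1 RT, purified to >95%, at 2-4 nM. RNA-dependent DNA polymerase activity with 0.5 µg poly(rA)/oligo(dT)10:1 (0.3 µM 3'-OH ends), 10 µM [3H]-dTTP and 8% final DMSO. Incorporation was sampled at 2-min intervals. ID50 came from fitting to a fully non-competitive model. Ratio is ID50 mutant/ID50 wt. Means of at least three experiments.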

[4] = test system: Human immunodeficiency virus 1; experiment: Fold resistance, ratio of EC50 for HIV-1 harboring NNTRI-resistant reverse transcriptase Y188L mutant infected in human MT4 cells to EC50 for wild type HIV-1 NL4-3 infected in human MT4 cells; assay type: functional
Outline: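 HIV-1 NL4-3 (wt) or Y188L mutant infection of MT-4 cells across a range of drug concentrations. Viable cells were counted by MTT at day 5 post-infection. […] Fold resistance is mutant EC50 over wt EC50. Means of at least two experiments.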

[5] = test system: Human immunodeficiency virus 1; experiment: Antiviral activity against wild type HIV-1 NL4-3 infected in human MT4 cells assessed as inhibition of virus-induced cytopathic effect by MTT method; assay type: functional, organism-based; conditions: Human immunodeficiency virus 1, NL4-3, MT4
Outline: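 MT-4 lymphoid cells infected with wild-type HIV-1 NL4-3 while exposed to a range of drug concentrations. Viable cells counted by tetrazolium (MTT) colorimetry at day 5 post-infection. Means of at least two experiments.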

[6] = test system: Human immunodeficiency virus 1; experiment: Fold resistance, ratio of ID50 for HIV-1 recombinant NNTRI-resistant reverse transcriptase K103N mutant to ID50 for wild type HIV-1 recombinant reverse transcriptase; outline: as §1
[7] = test system: Human immunodeficiency virus 1; experiment: Antiviral activity against HIV-1 harboring NNTRI-resistant reverse transcriptase K103N mutant infected in human MT4 cells assessed as inhibition of virus-induced cytopathic effect by MTT method; assay type: functional, organism-based; conditions: Human immunodeficiency virus 1, MT4
[8] = test system: Human immunodeficiency virus 1; experiment: Antiviral activity against HIV-1 harboring NNTRI-resistant reverse transcriptase Y181C mutant infected in human MT4 cells assessed as inhibition of virus-induced cytopathic effect by MTT method; assay type: functional, organism-based; conditions: Human immunodeficiency virus 1, MT4
Outline: (§2)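 MT-4 lymphoid cells infected with HIV-1 carrying RT K103N, Y181C or Y188L, with a range of drug concentrations present. Viable cells counted by MTT colorimetric assay at day 5 post-infection. […] Highest concentration tested was limited by precipitation in culture medium. Means of at least two experiments.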

[9] = test system: Human immunodeficiency virus 1; experiment: Fold resistance, ratio of EC50 for HIV-1 harboring NNTRI-resistant reverse transcriptase Y181C mutant infected in human MT4 cells to EC50 for wild type HIV-1 NL4-3 infected in human MT4 cells; assay type: functional
Outline: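 MT-4 cells infected with HIV-1 mutant (K103N or Y181C) or wild-type NL4-3, with drug present. […] Fold resistance is the mutant EC50 divided by the wild-type NL4-3 EC50. EC50 values are means of at least two experiments.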

[10] = test system: Human immunodeficiency virus 1; experiment: Antiviral activity against HIV-1 harboring NNTRI-resistant reverse transcriptase Y188L mutant infected in human MT4 cells assessed as inhibition of virus-induced cytopathic effect by MTT method; assay type: functional, organism-based; conditions: Human immunodeficiency virus 1, MT4; outline: as §2
[11] = Cytotoxicity against human MT4 cells assessed as induction of cell death by MTT method; assay type: cell-based
Outline: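 Mock-infected MT-4 cells exposed to a range of drug concentrations. Viability read by MTT colorimetry at day 5. […] Top concentration was limited where compound precipitated in the culture medium. Means of at least two experiments.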

[12] = test system: Human immunodeficiency virus 1; experiment: Fold resistance, ratio of EC50 for HIV-1 harboring NNTRI-resistant reverse transcriptase K103N mutant infected in human MT4 cells to EC50 for wild type HIV-1 NL4-3 infected in human MT4 cells; assay type: functional
[13] = molecular target: Human immunodeficiency virus type 1 reverse transcriptase (Human immunodeficiency virus 1) (UniProt Q72547)
[14] = test system: Human immunodeficiency virus type 1 reverse transcriptase (Human immunodeficiency virus 1), Q72547 [K103N]
[15] = test system: Human immunodeficiency virus type 1 reverse transcriptase (Human immunodeficiency virus 1), Q72547 [L100I]

Compound: CC[C@@H](C)Sc1nc([C@H](C)c2c(F)cccc2Cl)cc(=O)[nH]1
- selectivity ratio [1]: > 103000
- Ratio [2]: 3750
- Ratio [3]: 18
- Ratio EC50 [4]: 2859
- EC50 [5]: 0.3 nM
- Ratio [6]: 488
- EC50 [7]: 200 nM
- EC50 [8]: 580 nM
- Ratio EC50 [9]: 1924
- EC50 [10]: 860 nM
- CC50 [11]: > 31000 nM
- Ratio EC50 [12]: 610

Compound: CC[C@@H](C)Sc1nc([C@@H](C)c2c(F)cccc2Cl)cc(=O)[nH]1
- selectivity ratio [1]: > 1110
- Ratio [3]: 4
- EC50 [5]: 47 nM
- Ratio [6]: 365
- EC50 [7]: 5560 nM
- EC50 [8]: 13200 nM
- Ratio EC50 [9]: 281
- EC50 [10]: > 51600 nM
- CC50 [11]: > 52000 nM
- Ratio EC50 [12]: 118

Compound: CCC(c1nc(SC(C)C)[nH]c(=O)c1C)c1c(F)cccc1F (racemic)
- selectivity ratio [1]: > 7500
- ID50 [13]: 4 nM
- Ratio EC50 [4]: 67
- ID50 [14]: 310 nM
- EC50 [5]: 4 nM
- EC50 [7]: 530 nM
- EC50 [8]: 750 nM
- Ratio EC50 [9]: 187
- EC50 [10]: 270 nM
- CC50 [11]: > 30000 nM
- ID50 [15]: 210 nM
- Ratio EC50 [12]: 132

Compound: CCC(C)Sc1nc(C(CC)c2c(F)cccc2F)c(C)c(=O)[nH]1 (racemic)
- selectivity ratio [1]: > 3750
- ID50 [13]: 6 nM
- Ratio EC50 [4]: 1125
- ID50 [14]: 140 nM
- EC50 [5]: 0.8 nM
- EC50 [7]: 200 nM
- EC50 [8]: 300 nM
- Ratio EC50 [9]: 375
- EC50 [10]: 900 nM
- CC50 [11]: > 3000 nM
- ID50 [15]: 48 nM
- Ratio EC50 [12]: 250

Compound: CCC(c1nc(SC2CCCC2)[nH]c(=O)c1C)c1c(F)cccc1F (racemic)
- selectivity ratio [1]: 2730
- ID50 [13]: 5 nM
- Ratio EC50 [4]: 145
- ID50 [14]: 380 nM
- EC50 [5]: 11 nM
- EC50 [7]: 1000 nM
- EC50 [8]: 1100 nM
- Ratio EC50 [9]: 100
- EC50 [10]: 1600 nM
- CC50 [11]: 30000 nM
- ID50 [15]: 110 nM
- Ratio EC50 [12]: 91

Compound: CC(C)Sc1nc(C(C)c2c(F)cccc2Cl)cc(=O)[nH]1 (racemic)
- selectivity ratio [1]: > 37500
- ID50 [13]: 8 nM
- Ratio EC50 [4]: 15350
- ID50 [14]: 1300 nM
- EC50 [5]: 2 nM
- EC50 [7]: 1100 nM
- EC50 [8]: 7500 nM
- Ratio EC50 [9]: 3750
- EC50 [10]: 30700 nM
- CC50 [11]: > 75000 nM
- ID50 [15]: 340 nM
- Ratio EC50 [12]: 550

Compound: CCCSc1nc(C(C)c2c(F)cccc2Cl)cc(=O)[nH]1 (racemic)
- selectivity ratio [1]: > 25000
- ID50 [13]: 8 nM
- Ratio EC50 [4]: 2633
- ID50 [14]: 1300 nM
- EC50 [5]: 3 nM
- EC50 [7]: 890 nM
- EC50 [8]: 2300 nM
- Ratio EC50 [9]: 767
- EC50 [10]: 7900 nM
- CC50 [11]: > 75000 nM
- ID50 [15]: 500 nM
- Ratio EC50 [12]: 297

Compound: CCCCSc1nc(C(C)c2c(F)cccc2Cl)cc(=O)[nH]1 (racemic)
- ID50 [13]: 10 nM
- Ratio [3]: 60
- ID50 [14]: 2200 nM
- EC50 [5]: 0.3 nM
- Ratio [6]: 220
- EC50 [7]: 1100 nM
- EC50 [8]: 3900 nM
- EC50 [10]: 5600 nM
- CC50 [11]: > 73000 nM
- ID50 [15]: 600 nM

Compound: CCCSc1nc(C(CC)c2c(F)cccc2Cl)c(C)c(=O)[nH]1 (racemic)
- selectivity ratio [1]: > 115
- ID50 [13]: 5 nM
- Ratio [2]: 700
- Ratio [3]: 48
- ID50 [14]: 630 nM
- EC50 [5]: 26 nM
- Ratio [6]: 126
- EC50 [7]: 2100 nM
- EC50 [8]: 2800 nM
- Ratio EC50 [9]: 108
- EC50 [10]: > 3000 nM
- CC50 [11]: > 3000 nM
- ID50 [15]: 240 nM
- Ratio EC50 [12]: 81

Compound: CCCCSc1nc(C(C)c2c(F)cccc2F)c(CC)c(=O)[nH]1 (racemic)
- selectivity ratio [1]: > 53
- ID50 [13]: 3 nM
- Ratio [2]: 1000
- Ratio [3]: 93
- ID50 [14]: 390 nM
- EC50 [5]: 57 nM
- Ratio [6]: 130
- EC50 [7]: > 3000 nM
- EC50 [8]: > 3000 nM
- EC50 [10]: > 3000 nM
- CC50 [11]: > 3000 nM
- ID50 [15]: 280 nM

Compound: CCc1c(C(C)c2c(F)cccc2F)nc(SC2CCCC2)[nH]c1=O (racemic)
- selectivity ratio [1]: > 19
- ID50 [13]: 2 nM
- Ratio [2]: 900
- Ratio [3]: 65
- ID50 [14]: 200 nM
- EC50 [5]: 160 nM
- Ratio [6]: 100
- EC50 [7]: > 3000 nM
- EC50 [8]: > 3000 nM
- EC50 [10]: > 3000 nM
- CC50 [11]: > 3000 nM
- ID50 [15]: 130 nM

Compound: CCCSc1nc(C(CC)c2c(F)cccc2F)c(C)c(=O)[nH]1 (racemic)
- selectivity ratio [1]: > 250
- ID50 [13]: 6 nM
- Ratio [2]: 600
- Ratio [3]: 37
- ID50 [14]: 420 nM
- EC50 [5]: 12 nM
- Ratio [6]: 70
- EC50 [7]: > 3000 nM
- EC50 [8]: > 3000 nM
- EC50 [10]: > 3000 nM
- CC50 [11]: > 3000 nM
- ID50 [15]: 220 nM

Compound: CC[C@H](C)Sc1nc([C@H](C)c2c(F)cccc2Cl)cc(=O)[nH]1 (racemic)
- selectivity ratio [1]: > 3540
- Ratio [3]: 24
- Ratio EC50 [4]: 673
- EC50 [5]: 11 nM
- Ratio [6]: 229
- EC50 [7]: 1220 nM
- EC50 [8]: 1240 nM
- Ratio EC50 [9]: 113
- EC50 [10]: 7400 nM
- CC50 [11]: > 39000 nM
- Ratio EC50 [12]: 111

— ChEMBL document CHEMBL3286172, “Exploring the role of 2-chloro-6-fluoro substitution in 2-alkylthio-6-benzyl-5-alkylpyrimidin-4(3H)-ones: effects in HIV-1-infected cells and in HIV-1 reverse transcriptase enzymes” (J Med Chem, 2014)
